Experimental data published in ChEMBL document CHEMBL4041508, “Synthesis and biological evaluation of chemical tools for the study of Dolichol Linked Oligosaccharide Diphosphatase (DLODP)” (Eur J Med Chem, 2017).
The source made the active and inactive calls. The rule behind the calls is not given here.

Assays:
Homo sapiens [1] = species: Homo sapiens; assay: Inhibition of DLODP in human HepG2 microsomal membrane assessed as reduction in [3H]OSP production at 50 mM using Glc3-0[3H]Man9-5GlcNAc2-PP-dolichol as substrate at pH 5.5 measured after 20 to 60 mins by scintillation counting; assay type: cell membranes
Homo sapiens [2] = species: Homo sapiens; assay: Inhibition of DLODP in human HepG2 microsomal membrane assessed as reduction in [3H]OSP production at 3 mM using Glc3-0[3H]Man9-5GlcNAc2-PP-dolichol as substrate at pH 5.5 measured after 20 to 60 mins by scintillation counting; assay type: cell membranes
[3] = Inhibition of DLODP in human HepG2 microsomal membrane assessed as reduction in [3H]OSP production using Glc3-0[3H]Man9-5GlcNAc2-PP-dolichol as substrate at pH 5.5 measured after 20 to 60 mins by scintillation counting; assay type: cell membranes
Homo sapiens [4] = species: Homo sapiens; assay: Inhibition of DLODP in human Caco2 microsomes assessed as reduction in neutral oligosaccharide production at low concentration using Glc3-0[3H]Man9-5GlcNAc2-PP-dolichol as substrate measured after 20 to 60 mins by scintillation counting
Procedure, shortened: (§1)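 Cells grown in RPMI 1640 with 10% fetal calf serum and 1% penicillin/streptomycin, plus 1% non-essential amino acids for Caco-2 TC7, for 8 days before total membrane preparation. Assay uses 20 µg membrane protein in standard mix (100 mM MES pH 5.5, 1 mM CoCl2, 0.1% NP-40) with added inhibitor, 37 °C. Radioactivity in OSP and neutral oligosaccharides separated by ion exchange, counted by scintillation.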

Homo sapiens [5] = species: Homo sapiens; assay: Inhibition of DLODP in human HepG2 microsomes assessed as reduction in OSP production at higher concentration using Glc3-0[3H]Man9-5GlcNAc2-PP-dolichol as substrate measured after 20 to 60 mins by scintillation counting; procedure, shortened: as §1
Homo sapiens [6] = species: Homo sapiens; assay: Inhibition of DLODP in human HepG2 microsomes assessed as reduction in neutral oligosaccharide production at low concentration using Glc3-0[3H]Man9-5GlcNAc2-PP-dolichol as substrate measured after 20 to 60 mins by scintillation counting; procedure, shortened: as §1
Homo sapiens [7] = species: Homo sapiens; assay: Inhibition of DLODP in human Caco2 microsomes assessed as reduction in OSP production at higher concentration using Glc3-0[3H]Man9-5GlcNAc2-PP-dolichol as substrate measured after 20 to 60 mins by scintillation counting; procedure, shortened: as §1

Row | Compound | inhibition (Homo sapiens [1]) | IC50 [3] [mM] | other results
1 | CO[C@H]1O[C@H](CO)[C@@H](O)[C@H](O)[C@@H]1O | inactive | – | –
2 | CC(=O)N[C@H]1[C@@H](O[P@@](=O)(O)O[P@@](=O)(O)OC[C@H]2O[C@@H](n3ccc(=O)[nH]c3=O)[C@H](O)[C@@H]2O)O[C@H](CO)[C@@H](O)[C@@H]1O | – | – | inhibition (Homo sapiens [2]): inactive
3 | O=[N+]([O-])c1ccc(OP(=O)(O)O)cc1 [p-NITROPHENYLPHOSPHATE] | – | 4.2 | –
4 | CC(=O)N[C@@H]1[C@@H](O)[C@H](O[C@@H]2O[C@H](CO)[C@H](O)[C@H](O)[C@H]2O)[C@@H](CO)O[C@@H]1O | inactive | – | –
5 | CC(C)=CCC[C@H](C)CCOP(=O)(O)CP(=O)(O)O | – | 0.7 | –
6 | O=P(O)(O)CP(=O)(O)O | – | – | inhibition (Homo sapiens [2]): inactive
7 | O=[N+]([O-])c1ccc(OP(=O)(O)Oc2ccc([N+](=O)[O-])cc2)cc1 | – | 1.2 | –
8 | CC(C)O | Active | – | –
9 | CO[C@@H]1O[C@H](CO)[C@@H](O)[C@H](O)[C@@H]1O | 10% | – | –
10 | CCCOP(=O)(O)O | – | – | inhibition (Homo sapiens [2]): inactive
11 | CC(=O)N[C@@H]1[C@@H](O)[C@H](O[C@@H]2O[C@H](CO)[C@@H](O)[C@H](O)[C@@H]2O)[C@@H](CO)O[C@@H]1O | 30% | – | –
12 | CC(=O)N[C@@H]1[C@@H](O)[C@H](O)[C@@H](CO)O[C@@H]1O | inactive | – | –
13 | CC(C)=CCC/C(C)=C/CC/C(C)=C/CC/C(C)=C/CC/C(C)=C/CC/C(C)=C/CC/C(C)=C/CC/C(C)=C/CC/C(C)=C/COP(=O)(O)OP(=O)(O)O | – | 0.0047 | –
14 | CC(=O)N[C@@H]1[C@@H](O)[C@H](O[C@@H]2O[C@H](CO)[C@@H](O)[C@H](O)[C@H]2NC(C)=O)[C@@H](CO)O[C@@H]1O | < 10% | – | –

More lines, main results first:

Row | inhibition (Homo sapiens [1]) | IC50 [3] [mM] | Compound | other results
15 | inactive | – | OC[C@H]1OC(O)[C@@H](O)[C@@H](O)[C@@H]1O (stereo not given in full) | –
16 | – | > 3 | CC(=O)N[C@H]1[C@@H](OP(=O)(O)O)O[C@H](CO)[C@@H](O)[C@@H]1O | inhibition (Homo sapiens [4]): Active; inhibition (Homo sapiens [5]): Active; inhibition (Homo sapiens [6]): Active; inhibition (Homo sapiens [7]): Active
